Test results as given in ChEMBL document CHEMBL4627406, “Amino Acids Bearing Aromatic or Heteroaromatic Substituents as a New Class of Ligands for the Lysosomal Sialic Acid Transporter Sialin” (J Med Chem, 2020).
The source made the active and inactive calls. The rule behind the calls is not given here.

Experiments:
Sialin (Homo sapiens) [1] = molecular target: T1, Sialin (Homo sapiens) (UniProt Q9NRA2); assay: Inhibition of human recombinant-Sialin expressed in HEK293 cells assessed as reduction in [3H]Neu5Ac uptake at 30 uM incubated for 15 mins by liquid scintillation counting method; assay type: cell-based
T1 sequence (whole entry): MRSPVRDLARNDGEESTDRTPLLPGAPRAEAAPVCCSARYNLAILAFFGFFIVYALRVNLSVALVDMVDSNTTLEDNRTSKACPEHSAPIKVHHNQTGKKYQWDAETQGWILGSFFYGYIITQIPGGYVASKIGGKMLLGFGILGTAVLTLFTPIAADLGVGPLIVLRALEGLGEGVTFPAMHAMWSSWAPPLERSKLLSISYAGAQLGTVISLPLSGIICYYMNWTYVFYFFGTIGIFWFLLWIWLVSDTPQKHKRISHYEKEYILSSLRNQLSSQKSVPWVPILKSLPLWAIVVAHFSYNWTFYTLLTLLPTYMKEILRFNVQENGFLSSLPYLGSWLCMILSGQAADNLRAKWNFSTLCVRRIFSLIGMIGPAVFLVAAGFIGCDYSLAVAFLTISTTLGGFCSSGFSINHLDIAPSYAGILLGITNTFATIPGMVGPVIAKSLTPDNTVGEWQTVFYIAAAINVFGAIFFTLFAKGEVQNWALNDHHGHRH
Procedure, shortened: (§1)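 HEK293 cells expressing EGFP-human sialin L22G/L23G (sorting mutant at the plasma membrane), assayed 2 days after lipofection. Uptake of [3H]Neu5Ac (12.5 nM) over 15 min at room temperature in MES-Na+ pH 5.0 with inhibitor added together with tracer. Cells washed twice ice-cold, radioactivity counted by liquid scintillation. Dose-response run in triplicate, two to three independent experiments.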

Sialin (Homo sapiens) [2] = molecular target: T1, Sialin (Homo sapiens); assay: Inhibition of human recombinant-Sialin expressed in HEK293 cells assessed as reduction in [3H]Neu5Ac uptake at 30 to 300 uM incubated for 15 mins by liquid scintillation counting method; assay type: cell-based; procedure, shortened: as §1
HEK293 [3] = assay: Substrate activity mRFP-tagged human recombinant-Sialin L22G/L23G mutant expressed in HEK293 cells assessed as induction of cytosolic acidification by measuring E2GFP fluorescence at 10 mM at pH 5.5; assay type: cell-based
Procedure, shortened: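 HEK293 cells co-expressing the ratiometric pH probe E2GFP and mRFP-tagged human sialin L22G/L23G. Cytosolic acidification from sialin-mediated H+ co-transport was read by E2GFP fluorescence after application at pH 5.5 of Neu5Ac (10 mM) or test ligand (30 μM).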

Sialin (Homo sapiens) [4] = molecular target: T1, Sialin (Homo sapiens); assay: Trans-stimulation of human recombinant-Sialin expressed in HEK293 cells assessed as [3H]Neu5Ac transport at 5 mM pre-incubated for 15 mins at pH 5.5 followed by 15 or 30 mins wash at pH 7 at room temperature by liquid scintillation counting method; assay type: cell-based
HEK293 [5] = assay: Substrate activity at EGFP-fused human Sialin L22G/L23G mutant expressed in HEK293 cells in acidic medium using tritiated compound at 2 to 100 uM by liquid scintillation counting method; assay type: cell-based
Procedure, shortened: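 [3H]-labelled test ligand uptake measured in HEK293 cells expressing EGFP-sialin L22G/L23G versus mock (EGFP) cells, as for Neu5Ac uptake, using 2 μM tracer. For comparison, [3H]Neu5Ac was measured at 100 μM. Acidic MES pH 5.0 medium, liquid scintillation counting.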

[6] = molecular target: Proton-coupled amino acid transporter 1 (Homo sapiens) (UniProt Q7Z2H8); assay: Inhibition of human LYAAT1 at 100 uM relative to control
Sialin (Homo sapiens) [7] = molecular target: T1, Sialin (Homo sapiens); assay: Inhibition of human recombinant-Sialin expressed in HEK293 cells assessed as reduction in [3H]Neu5Ac transport at 120 uM pre-incubated for 15 mins at pH 5.5 followed by 15 or 30 mins wash at pH 7 at room temperature by liquid scintillation counting method relative to control; assay type: cell-based
Sialin (Homo sapiens) [8] = molecular target: T1, Sialin (Homo sapiens); assay: Non-competitive inhibition of human recombinant-Sialin expressed in HEK293 cells assessed as reduction in Vmax for [3H]Neu5Ac uptake at 10 uM incubated for 15 mins by liquid scintillation counting method relative to control; assay type: cell-based
Sialin (Homo sapiens) [9] = molecular target: T1, Sialin (Homo sapiens); assay: Inhibition of human recombinant-Sialin expressed in HEK293 cells assessed as reduction in [3H]Neu5Ac uptake at 100 uM incubated for 15 mins by liquid scintillation counting method; assay type: cell-based; procedure, shortened: as §1
[10] = molecular target: T2, Cystinosin (Homo sapiens) (UniProt O60931); assay: Inhibition of human cystinosin at 100 uM relative to control
T2 sequence (whole entry): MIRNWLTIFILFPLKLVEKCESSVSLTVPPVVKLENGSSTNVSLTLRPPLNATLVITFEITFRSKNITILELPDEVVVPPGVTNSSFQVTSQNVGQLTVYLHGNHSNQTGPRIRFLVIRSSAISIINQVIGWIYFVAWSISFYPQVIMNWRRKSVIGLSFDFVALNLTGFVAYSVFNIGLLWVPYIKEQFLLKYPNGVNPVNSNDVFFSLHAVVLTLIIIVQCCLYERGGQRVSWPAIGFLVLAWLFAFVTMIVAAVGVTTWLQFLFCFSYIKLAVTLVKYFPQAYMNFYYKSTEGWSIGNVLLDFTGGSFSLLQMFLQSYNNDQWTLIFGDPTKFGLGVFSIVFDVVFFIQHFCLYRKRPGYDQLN
Procedure, shortened: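 Human cystinosin and rat LYAAT1 expressed at the plasma membrane of HEK293 cells, assayed one day after lipofection in MES-Na+ pH 5.0. Substrates were [14C]cystine (20 μM) for cystinosin and [3H]proline (100 μM) for LYAAT1. Test agent present during uptake, run in parallel with sialin. Triplicate measurements, three independent experiments.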

Sialin (Homo sapiens) [11] = molecular target: T1, Sialin (Homo sapiens); assay: Inhibition of human recombinant-Sialin expressed in HEK293 cells assessed as reduction in [3H]Neu5Ac transport pre-incubated for 15 mins at pH 5.5 followed by 15 mins wash at pH 7 at room temperature by liquid scintillation counting method relative to control; assay type: cell-based
Sialin (Homo sapiens) [12] = molecular target: T1, Sialin (Homo sapiens); assay: Ratio of Km for Neu5Ac to Ic50 for test compound for inhibition of human recombinant-Sialin expressed in HEK293 cells assessed as reduction in [3H]Neu5Ac uptake at 30 to 300 uM incubated for 15 mins by liquid scintillation counting method; assay type: cell-based

Proton-coupled amino acid transporter 1 (Homo sapiens), sequence (Q7Z2H8 whole entry): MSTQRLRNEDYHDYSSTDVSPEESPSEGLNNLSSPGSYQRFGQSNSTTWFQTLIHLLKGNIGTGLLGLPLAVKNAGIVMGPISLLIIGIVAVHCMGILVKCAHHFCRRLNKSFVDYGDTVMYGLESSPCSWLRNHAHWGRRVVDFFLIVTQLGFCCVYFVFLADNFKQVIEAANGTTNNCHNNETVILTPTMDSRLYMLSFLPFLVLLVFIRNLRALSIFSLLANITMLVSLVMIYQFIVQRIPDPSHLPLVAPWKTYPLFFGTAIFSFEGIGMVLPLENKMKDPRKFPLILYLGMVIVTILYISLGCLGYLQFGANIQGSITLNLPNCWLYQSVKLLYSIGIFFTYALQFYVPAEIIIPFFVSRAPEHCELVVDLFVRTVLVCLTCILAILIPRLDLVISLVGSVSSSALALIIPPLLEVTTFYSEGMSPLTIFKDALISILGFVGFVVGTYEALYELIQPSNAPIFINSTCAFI

Row | Compound | inhibition (Sialin (Homo sapiens) [1]) | inhibition (Sialin (Homo sapiens) [2]) | also measured
1 | CC(C)(C)SC[C@H](NC(=O)OCC1c2ccccc2-c2ccccc21)C(=O)O | Active |  | 
2 | O=C(NCCCC[C@H](NC(=O)OCc1cc(=O)oc2cc(O)ccc12)C(=O)O)OCc1ccccc1 | Active |  | 
3 | CC(C)CC(NC(=O)OCC1c2ccccc2-c2ccccc21)C(=O)O (stereo unspecified) | Active |  | 
4 | COC(=O)CC[C@H](NC(=O)OCC1c2ccccc2-c2ccccc21)C(=O)O | Active | Dose-dependent effect | 
5 | O=C(N[C@@H](Cc1ccccc1)C(=O)O)OCC1c2ccccc2-c2ccccc21 | Active |  | 
6 | O=C(N[C@@H](CSCc1cc(=O)oc2cc(O)c(Cl)cc12)C(=O)O)OCC1c2ccccc2-c2ccccc21 | Active | Dose-dependent effect | 
7 | O=C(Cc1cc(=O)oc2cc(O)ccc12)N[C@@H](CCCCNC(=O)OCc1ccccc1)C(=O)O | Active |  | 
8 | CN(C)c1ccc2c(CC(=O)NCCCC[C@H](NC(=O)OCC3c4ccccc4-c4ccccc43)C(=O)O)cc(=O)oc2c1 | Active |  | 
9 | O=C(Cc1cc(=O)oc2c3c4c(cc12)CCCN4CCC3)N[C@@H](CCCCNC(=O)OCc1ccccc1)C(=O)O | Active |  | 
10 | CC(C)(C)Oc1ccc(C[C@H](NC(=O)OCC2c3ccccc3-c3ccccc32)C(=O)O)cc1 | Active |  | 
11 | CC(=O)N[C@H]1[C@H]([C@H](O)[C@H](O)CO)OC(O)(C(=O)O)C[C@@H]1O (stereo partly specified) |  | Active | Activity (HEK293 [3]): Active; Activity (Sialin (Homo sapiens) [4]): 130%; Activity (HEK293 [5]): Active
12 | Cc1cc(C)cc(C(=O)N(C)[C@H](Cc2ccc(-c3ccccc3)cc2)C(=O)N[C@@H](Cc2c[nH]c3ccccc23)C(=O)O)c1 |  | Active | 
13 | O=C(N[C@@H](CS)C(=O)O)OCC1c2ccccc2-c2ccccc21 | Active |  | 
14 | CN(C)c1ccc2c(CC(=O)N[C@@H](CCCCNC(=O)OCc3ccccc3)C(=O)O)cc(=O)oc2c1 | Active |  | 
15 | CCN(CC)c1ccc2c(CC(=O)N[C@@H](CCCCNC(=O)OCc3ccccc3)C(=O)O)cc(=O)oc2c1 | Active |  | 
16 | O=C(NCCCC[C@H](NC(=O)OCC1c2ccccc2-c2ccccc21)C(=O)O)OCc1ccccc1 |  | Active | 

Row | Compound | inhibition (Sialin (Homo sapiens) [1]) | inhibition (Sialin (Homo sapiens) [2]) | also measured
17 | COc1ccc2c(CSC[C@H](NC(=O)OCC3c4ccccc4-c4ccccc43)C(=O)O)cc(=O)oc2c1 | Active | Dose-dependent effect | 
18 | O=C(N[C@@H](CSCc1ccccc1)C(=O)O)OCC1c2ccccc2-c2ccccc21 | inactive |  | 
19 | O=C(NCCCC[C@H](NC(=O)OCC1c2ccccc2-c2ccccc21)C(=O)O)OCC1c2ccccc2-c2ccccc21 | inactive |  | 
20 | CC[C@H](C)[C@H](NC(=O)OCC1c2ccccc2-c2ccccc21)C(=O)O | Active |  | 
21 | COc1ccc(CSC[C@H](NC(=O)OCC2c3ccccc3-c3ccccc32)C(=O)O)cc1 | Active |  | 
22 | CC(C)C[C@H](NC(=O)OCC1c2ccccc2-c2ccccc21)C(=O)O | Active | Dose-dependent effect | inhibition [6]: Active; inhibition (Sialin (Homo sapiens) [7]): 55%; inhibition (Sialin (Homo sapiens) [8]): 56%; inhibition (Sialin (Homo sapiens) [9]): 100%; inhibition [10]: Active; Activity (HEK293 [5]): inactive
23 | O=C(NCCCC[C@H](NC(=O)c1cc(=O)[nH]c2ccccc12)C(=O)O)OCc1ccccc1 | inactive |  | 
24 | O=C(OCc1cc(=O)oc2cc(O)ccc12)OCC1c2ccccc2-c2ccccc21 | inactive |  | 
25 | CC(C)(C)OC(=O)NCc1ccc(C[C@@H](NC(=O)OCC2c3ccccc3-c3ccccc32)C(=O)O)cc1 |  | Active | 
26 | O=C(O)[C@@H]1OCCOCCO[C@@H](C(=O)O)[C@H](C(=O)O)OCCOCCO[C@H]1C(=O)O |  | Active | 
27 | O=C(O)CN(CC(=O)O)Cc1cc2c(cc1O)Oc1cc(O)c(CN(CC(=O)O)CC(=O)O)cc1C21OC(=O)c2ccccc21 |  | Active | 
28 | O=C(O)[C@@H]1CCCN1C(=O)OCC1c2ccccc2-c2ccccc21 | inactive |  | 
29 | CC(C)C[C@H](NC(=O)N1CCCCCC1)C(=O)N[C@H](Cc1cn(C)c2ccccc12)C(=O)N[C@H](Cc1ccccn1)C(=O)O |  |  | inhibition (Sialin (Homo sapiens) [11]): inactive; Ratio (Sialin (Homo sapiens) [12]): 50
30 | O=C(O)CN(CC(=O)O)c1ccccc1OCCOc1ccccc1N(CC(=O)O)CC(=O)O |  | Active | 
31 | CC(C)(C)OC(=O)C[C@H](NC(=O)OCC1c2ccccc2-c2ccccc21)C(=O)O | Active |  | 
32 | CN(Cc1cnc2nc(N)nc(N)c2n1)c1ccc(C(=O)N[C@@H](CCC(=O)O)C(=O)O)cc1 |  | Active | 
